Measurements taken from article PMC4804196 (Journal of biomolecular screening, 2012).
Blank lines part the entries; values can stand above or below the compound they belong to.

Columns and labels:
[1] = biological target: T1, human RXFP1 (Homo sapiens, UniProt Q9HBX9); assay: ELISA cAMP assay; format: cell-based; details: 96-well; for efficacy: normalized to 57.5 μM forskolin as 100%
T1 sequence (Q9HBX9 1-757): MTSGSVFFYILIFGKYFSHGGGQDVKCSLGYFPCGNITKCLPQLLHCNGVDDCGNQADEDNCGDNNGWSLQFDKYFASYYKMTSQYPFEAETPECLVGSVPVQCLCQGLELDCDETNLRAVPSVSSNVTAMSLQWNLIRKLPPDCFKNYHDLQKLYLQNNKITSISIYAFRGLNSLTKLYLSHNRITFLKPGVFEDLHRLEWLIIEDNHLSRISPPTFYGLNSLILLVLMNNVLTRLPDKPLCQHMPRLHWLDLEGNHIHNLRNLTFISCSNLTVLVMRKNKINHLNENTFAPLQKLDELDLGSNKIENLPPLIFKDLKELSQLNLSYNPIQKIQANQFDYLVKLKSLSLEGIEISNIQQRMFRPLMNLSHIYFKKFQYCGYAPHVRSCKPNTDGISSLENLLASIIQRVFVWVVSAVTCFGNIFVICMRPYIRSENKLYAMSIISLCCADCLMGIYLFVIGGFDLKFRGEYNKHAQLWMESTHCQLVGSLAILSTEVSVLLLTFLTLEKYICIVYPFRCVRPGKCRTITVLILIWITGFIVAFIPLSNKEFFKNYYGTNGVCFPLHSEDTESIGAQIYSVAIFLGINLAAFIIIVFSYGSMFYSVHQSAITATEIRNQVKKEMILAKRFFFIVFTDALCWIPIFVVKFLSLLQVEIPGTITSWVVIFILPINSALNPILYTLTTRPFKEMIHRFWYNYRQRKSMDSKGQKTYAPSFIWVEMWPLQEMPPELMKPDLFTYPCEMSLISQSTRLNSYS
In short: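 HEK293T cells stably expressing human RXFP1 were grown in DMEM with 10% FBS, penicillin/streptomycin and 500 μg/mL geneticin. They were seeded at 16,000 cells/well and left overnight at 37 °C, 5% CO₂. PDE inhibitor Ro 20-1724 (417 μM addition solution in PBS+) was added, then test compound in DMSO, for 30 min at 37 °C. Cells were lysed and cAMP was quantified by ELISA. EC50 came from nonlinear regression of dose-response curves.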

[2] = biological target: T1, human RXFP1; assay: HTRF cAMP assay in HEK293-RXFP1 cells; format: cell-based
[3] = biological target: human relaxin family receptor 1 (RXFP1) (human) (UniProt Q9HBX9)
[4] = biological target: T2, vasopressin 1b receptor (V1b) (Homo sapiens, UniProt P47901); assay: HTRF cAMP counter screen in HEK293-V1b cells; format: cell-based
T2 sequence (P47901 1-424): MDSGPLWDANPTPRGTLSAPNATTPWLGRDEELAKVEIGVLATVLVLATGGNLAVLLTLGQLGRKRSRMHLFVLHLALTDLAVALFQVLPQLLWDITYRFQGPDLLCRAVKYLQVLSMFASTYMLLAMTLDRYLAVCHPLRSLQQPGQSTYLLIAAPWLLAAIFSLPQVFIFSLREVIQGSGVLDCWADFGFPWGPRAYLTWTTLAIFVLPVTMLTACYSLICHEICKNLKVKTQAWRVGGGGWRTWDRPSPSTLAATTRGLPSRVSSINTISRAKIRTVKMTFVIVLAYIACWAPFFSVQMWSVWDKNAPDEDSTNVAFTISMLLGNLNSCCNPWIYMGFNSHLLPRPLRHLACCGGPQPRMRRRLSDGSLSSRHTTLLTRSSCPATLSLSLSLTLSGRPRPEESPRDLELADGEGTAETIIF

[5] = biological target: human relaxin family receptor 2 (RXFP2) (Homo sapiens, UniProt Q8WXD0); assay: HTRF cAMP selectivity assay in HEK293-RXFP2 cells; format: cell-based; details: HEK293-RXFP1 vs HEK293-RXFP2
Chain of human relaxin family receptor 2 (RXFP2) (Q8WXD0 whole entry): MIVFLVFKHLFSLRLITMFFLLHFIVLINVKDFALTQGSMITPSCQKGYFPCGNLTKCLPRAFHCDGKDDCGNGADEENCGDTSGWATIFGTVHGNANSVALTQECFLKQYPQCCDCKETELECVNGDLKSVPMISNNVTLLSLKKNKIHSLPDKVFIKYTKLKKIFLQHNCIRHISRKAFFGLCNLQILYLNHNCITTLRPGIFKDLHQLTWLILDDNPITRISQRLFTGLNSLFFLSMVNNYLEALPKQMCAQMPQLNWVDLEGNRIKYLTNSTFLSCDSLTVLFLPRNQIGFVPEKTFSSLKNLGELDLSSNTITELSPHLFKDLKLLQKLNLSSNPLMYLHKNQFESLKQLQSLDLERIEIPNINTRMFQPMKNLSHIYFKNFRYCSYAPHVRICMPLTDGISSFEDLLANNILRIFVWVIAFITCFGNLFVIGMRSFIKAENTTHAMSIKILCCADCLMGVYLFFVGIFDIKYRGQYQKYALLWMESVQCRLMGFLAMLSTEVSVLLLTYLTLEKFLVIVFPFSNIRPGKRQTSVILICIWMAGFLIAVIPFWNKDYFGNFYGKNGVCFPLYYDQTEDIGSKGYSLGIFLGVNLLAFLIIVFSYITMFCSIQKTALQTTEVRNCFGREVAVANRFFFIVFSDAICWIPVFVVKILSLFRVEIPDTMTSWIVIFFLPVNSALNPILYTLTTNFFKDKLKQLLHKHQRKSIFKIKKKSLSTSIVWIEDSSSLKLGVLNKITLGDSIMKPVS

Chain of Porcine relaxin (ligand) (P01348 25-182): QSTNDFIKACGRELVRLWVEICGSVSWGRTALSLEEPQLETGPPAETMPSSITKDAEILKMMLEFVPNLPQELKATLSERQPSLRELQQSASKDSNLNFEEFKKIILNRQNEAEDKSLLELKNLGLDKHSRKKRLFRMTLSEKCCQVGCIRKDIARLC

EC50 [1]: 2.9 µM | efficacy [1]: 80%
Compound: O=C(Nc1ccccc1C(=O)Nc1ccccc1C(=O)NCc1ccco1)c1ccco1 [MLS000088899]

EC50 [1]: 6.2 µM | efficacy [1]: 60%
Compound: O=C(Nc1cccc(C(F)(F)F)c1)c1ccccc1NC(=O)C1CCCCC1 [MLS000579461]

EC50 ([2]; EC50 (cAMP response), HEK293-RXFP1 cells, 384-well format): 0.164 µM | EC50 ([2]; EC50 (cAMP response), HEK293-RXFP1 cells, 1,536-well format): 0.193 µM
Compound: C=C[C@@]1(C)CC(=O)[C@]2(O)[C@@]3(C)[C@@H](O)CCC(C)(C)[C@@H]3[C@H](O)[C@H](OC(C)=O)[C@@]2(C)O1 [forskolin, reference compound]

EC50 of cAMP production (HTRF cAMP assay) in HEK293-RXFP1 cells, 384-well format [3]: 0.000203 µM
Compound: Porcine relaxin (ligand)

activity in HEK293-V1b counter screen [4]: no activity | selectivity towards RXFP1 over RXFP2 [5]: > 30 fold | EC50 ([2]; read-out: EC50 (cAMP response), HEK293-RXFP1 cells, 384-well format): 0.000203 µM | EC50 ([2]; read-out: EC50 (cAMP response), HEK293-RXFP1 cells, 1,536-well format): 0.000494 µM
Compound: relaxin
